Data published in ChEMBL document CHEMBL3588803, “Design, synthesis and pharmacology of 1,1-bistrifluoromethylcarbinol derivatives as liver X receptor β-selective agonists” (Bioorg Med Chem Lett, 2015).

Tests used:
[1] = tested on: Hamster; assay: Increase in ABCA1 gene expression in Bio F1B hamster peripheral blood at 10 mg/kg, po; assay type: functional, Cricetinae
[2] = tested on: Hamster; assay: Hypolipidemic effect in Bio F1B hamster fed with high fat and cholesterol diet assessed as HDL-cholesterol level at 30 mg/kg, po relative to control; assay type: functional, Cricetinae
[3] = tested on: Syrian golden hamster; assay: Drug metabolism in CE-2 chow diet-fed golden Syrian hamster assessed as 4-(4-(1,1,1,3,3,3-Hexafluoro-2-hydroxypropan-2-yl)-2,6-di-n-propylphenoxy)-butanoic acid formation at 100 mg/kg, po after 0.5 to 24 hrs by HPLC-LC-MS/MS method; assay type: ADME, organism-based, Mesocricetus auratus; conditions: in vivo
Procedure, shortened: (§1)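 Hamsters on chow diet received a single oral dose of 100 mg/kg. Heparin plasma was drawn from a forearm vein at 0.5, 1, 2, 3, 4, 6, 8, 10 and 24 h after dosing. Concentrations of parent drug and its carboxylic acid metabolite were measured in plasma.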

[4] = tested on: Hamster; assay: Increase in ABCA1 gene expression in Bio F1B hamster intestine at 10 mg/kg, po; assay type: functional, Cricetinae
[5] = Plasma concentration in CE-2 chow diet-fed golden Syrian hamster at 100 mg/kg, po after 6 hrs by HPLC-LC-MS/MS method; assay type: ADME, organism-based, Mesocricetus auratus; procedure, shortened: as §1
[6] = Plasma concentration in CE-2 chow diet-fed golden Syrian hamster assessed as 4-(4-(1,1,1,3,3,3-Hexafluoro-2-hydroxypropan-2-yl)-2,6-di-n-propylphenoxy)-butanoic acid level at 100 mg/kg, po after 3 hrs by HPLC-LC-MS/MS method; assay type: ADME, organism-based, Mesocricetus auratus; conditions: in vivo; procedure, shortened: as §1
[7] = Plasma concentration in CE-2 chow diet-fed golden Syrian hamster at 100 mg/kg, po after 8 hrs by HPLC-LC-MS/MS method; assay type: ADME, organism-based, Mesocricetus auratus; procedure, shortened: as §1
[8] = tested on: Hamster; assay: Increase in ABCG5 gene expression in Bio F1B hamster intestine at 10 mg/kg, po; assay type: functional, Cricetinae
[9] = tested on: Hamster; assay: Increase in ABCG5 gene expression in Bio F1B hamster intestine at 100 mg/kg, po; assay type: functional, Cricetinae
Procedure, shortened: (§2)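 Bio F1B hamsters were fed a high-fat, high-cholesterol diet and dosed orally. Gene expression was measured in intestine (ABCA1, ABCG5, ABCG8) and in peripheral blood (ABCA1).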

[10] = tested on: Hamster; assay: Increase in ABCA1 gene expression in Bio F1B hamster intestine at 100 mg/kg, po; assay type: functional, Cricetinae; procedure, shortened: as §2
[11] = tested on: Hamster; assay: Hypolipidemic effect in Bio F1B hamster fed with high fat and cholesterol diet assessed as total cholesterol level at 100 mg/kg, po relative to control; assay type: functional, Cricetinae
[12] = Plasma concentration in CE-2 chow diet-fed golden Syrian hamster at 100 mg/kg, po after 1 hr by HPLC-LC-MS/MS method; assay type: ADME, organism-based, Mesocricetus auratus; procedure, shortened: as §1
[13] = tested on: Hamster; assay: Hypolipidemic effect in Bio F1B hamster fed with high fat and cholesterol diet assessed as LDL-cholesterol level at 10 mg/kg, po relative to control; assay type: functional, Cricetinae
[14] = tested on: Hamster; assay: Increase in ABCA1 gene expression in Bio F1B hamster intestine at 30 mg/kg, po; assay type: functional, Cricetinae; procedure, shortened: as §2
[15] = tested on: Hamster; assay: Increase in ABCA1 gene expression in Bio F1B hamster peripheral blood at 30 mg/kg, po; assay type: functional, Cricetinae; procedure, shortened: as §2
[16] = tested on: Hamster; assay: Hypolipidemic effect in Bio F1B hamster fed with high fat and cholesterol diet assessed as HDL-cholesterol level at 10 mg/kg, po relative to control; assay type: functional, Cricetinae
[17] = Plasma concentration in CE-2 chow diet-fed golden Syrian hamster assessed as 4-(4-(1,1,1,3,3,3-Hexafluoro-2-hydroxypropan-2-yl)-2,6-di-n-propylphenoxy)-butanoic acid level at 100 mg/kg, po after 8 hrs by HPLC-LC-MS/MS method; assay type: ADME, organism-based, Mesocricetus auratus; conditions: in vivo; procedure, shortened: as §1
[18] = Plasma concentration in CE-2 chow diet-fed golden Syrian hamster at 100 mg/kg, po after 0.5 hrs by HPLC-LC-MS/MS method; assay type: ADME, organism-based, Mesocricetus auratus; procedure, shortened: as §1
[19] = tested on: Hamster; assay: Hypolipidemic effect in Bio F1B hamster fed with high fat and cholesterol diet assessed as HDL-cholesterol level at 100 mg/kg, po relative to control; assay type: functional, Cricetinae
[20] = Plasma concentration in CE-2 chow diet-fed golden Syrian hamster assessed as 4-(4-(1,1,1,3,3,3-Hexafluoro-2-hydroxypropan-2-yl)-2,6-di-n-propylphenoxy)-butanoic acid level at 100 mg/kg, po after 1 hr by HPLC-LC-MS/MS method; assay type: ADME, organism-based, Mesocricetus auratus; conditions: in vivo; procedure, shortened: as §1
[21] = tested on: Hamster; assay: Increase in ABCG8 gene expression in Bio F1B hamster intestine at 30 mg/kg, po; assay type: functional, Cricetinae; procedure, shortened: as §2
[22] = tested on: Hamster; assay: Increase in ABCA1 gene expression in Bio F1B hamster intestine at 10 to 100 mg/kg, po; assay type: functional, organism-based; conditions: Cricetinae
[23] = Plasma concentration in CE-2 chow diet-fed golden Syrian hamster assessed as 4-(4-(1,1,1,3,3,3-Hexafluoro-2-hydroxypropan-2-yl)-2,6-di-n-propylphenoxy)-butanoic acid level at 100 mg/kg, po after 6 hrs by HPLC-LC-MS/MS method; assay type: ADME, organism-based, Mesocricetus auratus; conditions: in vivo; procedure, shortened: as §1
[24] = tested on: Hamster; assay: Effect in lipid profiles in Bio F1B hamster fed with high fat and cholesterol diet assessed as triglyceride level at 30 mg/kg, po relative to control; assay type: organism-based; conditions: cricetinae, in vivo
[25] = tested on: Hamster; assay: Hypolipidemic effect in Bio F1B hamster fed with high fat and cholesterol diet assessed as total cholesterol level at 10 mg/kg, po relative to control; assay type: functional, Cricetinae
[26] = tested on: Hamster; assay: Hypolipidemic effect in Bio F1B hamster fed with high fat and cholesterol diet assessed as LDL-cholesterol level at 30 mg/kg, po relative to control; assay type: functional, Cricetinae
[27] = Plasma concentration in CE-2 chow diet-fed golden Syrian hamster assessed as 4-(4-(1,1,1,3,3,3-Hexafluoro-2-hydroxypropan-2-yl)-2,6-di-n-propylphenoxy)-butanoic acid level at 100 mg/kg, po after 4 hrs by HPLC-LC-MS/MS method; assay type: ADME, organism-based, Mesocricetus auratus; conditions: in vivo; procedure, shortened: as §1
[28] = tested on: Hamster; assay: Increase in ABCA1 gene expression in Bio F1B hamster peripheral blood at 100 mg/kg, po; assay type: functional, Cricetinae; procedure, shortened: as §2
[29] = Plasma concentration in CE-2 chow diet-fed golden Syrian hamster at 100 mg/kg, po after 3 hrs by HPLC-LC-MS/MS method; assay type: ADME, organism-based, Mesocricetus auratus; procedure, shortened: as §1
[30] = tested on: Hamster; assay: Effect in lipid profiles in Bio F1B hamster fed with high fat and cholesterol diet assessed as triglyceride level at 10 mg/kg, po relative to control; assay type: organism-based; conditions: cricetinae, in vivo
[31] = tested on: Hamster; assay: Increase in ABCG8 gene expression in Bio F1B hamster intestine at 100 mg/kg, po; assay type: functional, Cricetinae; procedure, shortened: as §2
[32] = tested on: Hamster; assay: Hypolipidemic effect in Bio F1B hamster fed with high fat and cholesterol diet assessed as total cholesterol level at 30 mg/kg, po relative to control; assay type: functional, Cricetinae
[33] = tested on: Hamster; assay: Increase in ABCG8 gene expression in Bio F1B hamster intestine at 10 mg/kg, po; assay type: functional, Cricetinae
[34] = Plasma concentration in CE-2 chow diet-fed golden Syrian hamster at 100 mg/kg, po after 2 hrs by HPLC-LC-MS/MS method; assay type: ADME, organism-based, Mesocricetus auratus; procedure, shortened: as §1
[35] = Plasma concentration in CE-2 chow diet-fed golden Syrian hamster assessed as 4-(4-(1,1,1,3,3,3-Hexafluoro-2-hydroxypropan-2-yl)-2,6-di-n-propylphenoxy)-butanoic acid level at 100 mg/kg, po after 0.5 hrs by HPLC-LC-MS/MS method; assay type: ADME, organism-based, Mesocricetus auratus; conditions: in vivo; procedure, shortened: as §1
[36] = Plasma concentration in CE-2 chow diet-fed golden Syrian hamster at 100 mg/kg, po after 10 hrs by HPLC-LC-MS/MS method; assay type: ADME, organism-based, Mesocricetus auratus; procedure, shortened: as §1

Drug metabolism [3]: metabolite_detected
concentration at 6 h [5]: 630 nM
Cp [6]: 409 ng/mL
concentration at 8 h [7]: 420 nM
concentration at 1 h [12]: 490 nM
Cp [17]: 979 ng/mL
concentration at 0.5 h [18]: 310 nM
Cp [20]: 202 ng/mL
Cp [23]: 641 ng/mL
Activity [24]: 145%
Cp [27]: 529 ng/mL
concentration at 3 h [29]: 290 nM
Activity [30]: 97%
concentration at 2 h [34]: 320 nM
Cp [35]: 52 ng/mL
concentration at 10 h [36]: 110 nM
SMILES: CCCc1cc(C(O)(C(F)(F)F)C(F)(F)F)cc(CCC)c1OCCCCN1C(=O)NC(C)(c2ccc(OC(C)C)cc2)C1=O (stereo unspecified)
fold change (FC) [1]: 1
Activity [2]: 92%
fold change (FC) [4]: 2.1
fold change (FC) [8]: 1.2
fold change (FC) [9]: 1.3
fold change (FC) [10]: 5.2
Activity [11]: 53%
Activity [13]: 94%
fold change (FC) [14]: 4
fold change (FC) [15]: 0.8
Activity [16]: 98%
Activity [19]: 75%
fold change (FC) [21]: 1.4
Activity [22]: Dose-dependent effect
Activity [25]: 87%
Activity [26]: 91%
fold change (FC) [28]: 1
fold change (FC) [31]: 1.3
Activity [32]: 96%
fold change (FC) [33]: 1.3
